Only some compounds are listed: those with a hit (about 0.51% of all), similar ones and a draw of the others.
T cell modulator: modulates CD8 T cell binding to vesicles | response (vesicle binding), % at 7 µM | AID 2052 | actives 0.068% (n = 330,000) | 2C CD8+ T cell-vesicle binding, flow cytometry; hits give low values;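 active = response, share of CD8 T cells binding vesicles, and their 90th percentile fluorescence all below set limits, cut at about 80% in these data, passing the limit was not always enough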;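 note: values below 100% mean blocked vesicle binding to the CD8+ T cells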
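Material: murine 2C transgenic CD8+ T lymphocytes / Also added: QL9-peptide-loaded Drosophila micro-vesicles bearing Ld, ICAM-1 and B7-1 / Schedule: binding step 1.5 h, 37 °C, antibody labelling 20 min, ice / Signal: flow cytometry, PE anti-B7-1 (FL2) versus Alexa647 anti-CD8 (FL8), PFA-fixed / Evaluation: percent CD8+ FL2 mean versus row control / Benchmarks: naked versus QL9-loaded vesicles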
aDG glyco act: increases alpha dystroglycan glycosylation; Pro5-aDG cells, alpha-DG glycosylation AlphaScreen (IIH6); 0% Pro5, 100% B10-LARGE cell signal; activation, % at 10 µM; actives 0.22% (n = 360,000);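 active = activation of at least 8% versus controls, or a plate z-score of at least 8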;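 note: Pro5 are CHO cells carrying HIG-tagged alpha-DG that lacks glycosylation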
Rce1 inh: blocks yeast Ras-converting enzyme | Q03530 | yeast membranes, quenched prenylated peptide cleavage fluorescence | calls only | actives 0.27% (n = 290,000);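 active = fall in fluorescence gain of 50% or more versus controls, with final raw signal at or below 3038400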;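 note: plate controls were neutral control wells for no effect and wells lacking membranes for full effect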
Target sequence (Q03530 whole entry, looked up): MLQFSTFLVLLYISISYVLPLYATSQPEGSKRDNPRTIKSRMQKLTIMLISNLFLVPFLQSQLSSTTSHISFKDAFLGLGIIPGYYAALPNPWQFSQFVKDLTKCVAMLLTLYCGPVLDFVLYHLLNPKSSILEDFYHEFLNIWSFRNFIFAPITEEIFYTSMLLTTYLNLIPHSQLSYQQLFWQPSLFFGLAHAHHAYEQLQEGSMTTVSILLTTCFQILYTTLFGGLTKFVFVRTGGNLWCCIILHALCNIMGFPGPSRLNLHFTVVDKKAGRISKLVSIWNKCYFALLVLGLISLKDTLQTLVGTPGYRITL
PolyA inhibitor: blocks polyadenylation in yeast reporter cells; actives 0.02% (n = 300,000); AID 1875; activity score, % at 12 µM; S. cerevisiae SKY197-pL101 polyadenylation reporter, beta-gal luminescence; efflux-impaired pdr1/pdr3 knockout yeast; score 100 = 6 SD above DMSO;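 active = lowest replicate activity score at least 50, where 100 means six control SD above control mean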;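 note: yeast exposed to compound for 9 h at 30 °C; higher score means more reporter readthrough which indicates perturbed polyadenylation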
Numbers without * were called inactive; i = inactive; . = not tested or not shown; + = active, no number.

SMILES	T cell modulator	aDG glyco act	Rce1 inh	PolyA inhibitor
CCN1CCN(c2ccc(S(=O)(=O)N3CCCCC3)cc2NC(=O)CC(C)c2ccccc2)CC1 (centres undefined)	203.4	0.2	i	21.8
Cn1nc(C(C)(C)C)cc1C(=O)NCc1ccc(N2CCCC2=O)cc1	444.1	4.7*	i	-19.6
O=C(Nc1cccc(Cl)c1Cl)c1csc([C@H]2C[C@H](O)[C@@H](CO)O2)n1	.	-0.4	.	.
Cc1ccc(S(=O)(=O)N2CCN(C(=O)c3cc4c(C)nn(-c5ccccc5)c4s3)CC2)cc1	660.9	0.2	+	0.6
Sc1ccccc1N=Cc1cccs1	.	-0.1	.	.
O=[N+]([O-])c1cc(S(=O)(=O)N2CCCC2)ccc1N/N=C1/CCCc2ccccc21	980.7	-0.4	i	20.3
CC1(C)NC(=O)N(CC(=O)Nc2ccc(-n3cnnn3)cc2)C1=O	741.3	-0.3	.	.
CCN(Cc1nc(-c2ccc(OC)c(OC)c2)no1)C(=O)c1ccoc1C	592.6	0.0	i	10.5
O=C(Nc1ccc(Cl)c([N+](=O)[O-])c1)C(Sc1ccccc1)c1ccccc1 (centres undefined)	245.6	1.6	+	-19.4
Cc1ccc(S(=O)(=O)NCC2CCCO2)cc1 (centres undefined)	223.1	-0.1	i	-17.7
Nc1nonc1-n1nnc(C(=O)N/N=C/c2cccc(O)c2)c1CN1CCCC1	0.0	-0.2	i	.
COc1ccc(OC)c(S(=O)(=O)Nc2ccc(O)c3ccccc23)c1	263.4	3.2*	.	16.2
CCCCCCCCCCOC(=O)Cn1c(COc2ccccc2)[n+](C)c2ccccc21	303.8	0.2	i	-0.3
CN(C)c1cc(O)c(C(=S)Nc2ccccc2)c(N(C)C)c1	824.3	0.0	+	8.2
Cc1ccc(S(=O)(=O)N2Cc3ccccc3CC2C(=O)N(C)C)cc1 (centres undefined)	.	-0.1	.	.
CCOc1ccc(S(=O)(=O)Nc2cc(OC)c(OC)cc2C(=O)O)cc1	124.0	-0.2	+	14.2
CCN(CC(=O)Nc1ccc(NC(C)=O)cc1)C(=O)c1c(C)nn(Cc2ccc(C)cc2)c1Cl	.	-0.1	.	.
Cc1c(N2C(=O)CSC2c2ccccc2)c(=O)n(-c2ccccc2)n1C (centres undefined)	349.4	-0.1	i	-9.5
c1ccc(CCNc2ccnc3cc4ccccc4cc23)cc1	.	-0.1	+	14.0
CCCCNC(=O)/C(C#N)=C/c1ccc2c(c1)OCCO2	0.0*	0.3	i	-2.2
Cn1cc([C@]2(O)C(=O)Nc3ccccc32)c2ccccc21	.	-0.1	.	.
OCCCNc1ncnc2sc(-c3ccccc3)cc12	385.4	0.1	+	3.9
Cc1cccc(C)c1NC(=O)c1ccc([N+](=O)[O-])s1	168.9	1.2	i	-12.4
Cc1ccc(Cl)c2c1NC(=O)C2=O	0.0*	2.1	.	.
CN(C)C(=O)COc1ccc2ccc(=O)oc2c1	158.7	-0.1	+	10.2
SMILES	T cell modulator	aDG glyco act	Rce1 inh	PolyA inhibitor
CN1CCCC2(CCCN(Cc3nc(Cc4cccc(C(F)(F)F)c4)no3)C2)C1 (centres undefined)	168.8	2.0	i	-0.3
CCCCCCCCCCOC(=O)Cn1c(COc2ccccc2C)[n+](C)c2ccccc21	88.2	0.0	+	4.2
CCN(CC)c1ccc(/C=N/NC(=S)NCc2ccccc2)cc1	268.0	0.2	i	-36.9
Cc1nnn(-c2nonc2N)c1C(=O)N/N=C/c1cccc2ccccc12	358.1	-0.6	+	8.2
CCN(CC)CCNC(=O)c1[nH]c2ccc(OCc3ccccc3)cc2c1C	632.7	4.4	+	-1.1
Cc1ccccc1C1CC(=O)Oc2cc(O)ccc21 (centres undefined)	.	-0.3	.	.
Nc1cc2nsnc2cc1Br	203.5	6.6*	i	8.5
Cc1ccc(C(=O)N/C(=C\c2ccc(-c3ccccc3[N+](=O)[O-])o2)C(=O)NCCN(C)C)cc1	348.6	1.9*	i	-0.9
Cc1ccc(OCCn2c(=O)cnc3ccccc32)cc1	362.4	0.0	i	1.5
COCCn1c(SCC(=O)N(C)c2c(N)n(Cc3ccccc3)c(=O)[nH]c2=O)nnc1-c1cccc(C)c1	764.2	-0.2	i	1.4
COc1cc(/C=C/C(=O)O)cc(S(=O)(=O)N(C)CCO)c1OC	0.0*	0.1	i	-1.6
CCc1ccc(NC(=O)c2cnc(N3CCN(c4ccccn4)CC3)c3ccccc23)cc1	345.3	0.0	+	17.6
O=C(Cc1cccc(NC(=O)C2CCN(C(=O)C3CCCCC3)CC2)c1)Nc1cccc(C(=O)N2CCCCC2)c1	.	0.1	.	.
Cc1cccc(NC(=O)c2ccc([N+](=O)[O-])s2)n1	303.2	7.2*	i	-49.5
CCCc1cc(=O)oc2cc(OCC(=O)N3CCC(C(N)=O)CC3)ccc12	118.7	0.2	.	-13.5
CCCCOc1ccc(S(=O)(=O)NC(=O)C2(C)CCN2C(=O)c2c(C)noc2C)cc1 (centres undefined)	.	-0.3	.	.
O=C(O)CSc1cc(NS(=O)(=O)c2cccc([N+](=O)[O-])c2)c2ccccc2c1O	.	2.6*	i	14.7
CCCCN1C(=O)C(CC(=O)NCCN2CCOCC2)CC(C(=O)N2CCCCCC2)=C1C (centres undefined)	.	-0.2	.	.
CCOc1ccc(S(=O)(=O)N2CCOCC2)cc1NC(=O)CSCC(=O)Nc1cccc(C)c1	0.0*	-0.5	i	-12.4
CN(C1=NS(=O)(=O)c2ccccc21)c1ccc(OC(=O)c2ccccc2F)cc1	.	-0.4	.	.
COc1ccc(C(=O)CCC(C)(C)[N+](=O)[O-])cc1OC	59.9*	-0.1	i	6.6
Nc1cccc2nsnc12	371.4	0.1	i	1.0
CCOC(=O)C1=C(C)OC(N)=C(C#N)C1c1cc(OC)c2c(c1)OCO2 (centres undefined)	165.0	-0.1	i	-2.6
C=CCNC(=O)c1cc2c(=O)n3cccc(C)c3nc2s1	i	0.0	i	16.7
CCOc1ccc(N(Cc2ccc(OC)c(OC)c2)C(=O)c2ccco2)cc1	348.8	0.5	i	-3.7
SMILES	T cell modulator	aDG glyco act	Rce1 inh	PolyA inhibitor
O=C(NNc1c(F)c(F)cc(F)c1F)c1cc2ccccc2oc1=O	0.0*	0.1	i	2.8
CCC(C)NC(=O)c1cc2c(=O)n3cccc(C)c3nc2s1 (centres undefined)	217.0	0.2	+	-0.4
CCOc1ccccc1C(=O)Oc1cc(C)[nH]c(=O)c1[N+](=O)[O-]	490.1	0.0	i	1.5
COc1ccc(CSc2ccc(-c3nc4ccccn4c3NCc3ccccc3)cc2OC)cc1	197.0	1.0	+	-14.3
O=C(NCc1cccs1)c1ccc(Cl)c(S(=O)(=O)N2CCOCC2)c1	.	0.7	.	.
COc1ccc(OC)c(NC(=O)c2cc3oc4ccccc4c3cc2O)c1	491.1	0.1	+	-15.5
O=C(Nc1cc([N+](=O)[O-])ccc1Cl)C(Sc1ccccc1)c1ccccc1 (centres undefined)	420.5	0.2	i	-6.7
